# TRPC4 block: TRPC4 (mouse) channel inhibition; B-score at 10 µM; HEK293 TRPC4beta/mu-opioid, DAMGO-evoked Fluo4 calcium flux; active compounds read low; 300,000 compounds, 0.39% hits;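 active = B-score over 3 SD under the library average, no early fluorescence shift, positive overall ratio signal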
# Target sequence (Q9QUQ5 whole entry, looked up): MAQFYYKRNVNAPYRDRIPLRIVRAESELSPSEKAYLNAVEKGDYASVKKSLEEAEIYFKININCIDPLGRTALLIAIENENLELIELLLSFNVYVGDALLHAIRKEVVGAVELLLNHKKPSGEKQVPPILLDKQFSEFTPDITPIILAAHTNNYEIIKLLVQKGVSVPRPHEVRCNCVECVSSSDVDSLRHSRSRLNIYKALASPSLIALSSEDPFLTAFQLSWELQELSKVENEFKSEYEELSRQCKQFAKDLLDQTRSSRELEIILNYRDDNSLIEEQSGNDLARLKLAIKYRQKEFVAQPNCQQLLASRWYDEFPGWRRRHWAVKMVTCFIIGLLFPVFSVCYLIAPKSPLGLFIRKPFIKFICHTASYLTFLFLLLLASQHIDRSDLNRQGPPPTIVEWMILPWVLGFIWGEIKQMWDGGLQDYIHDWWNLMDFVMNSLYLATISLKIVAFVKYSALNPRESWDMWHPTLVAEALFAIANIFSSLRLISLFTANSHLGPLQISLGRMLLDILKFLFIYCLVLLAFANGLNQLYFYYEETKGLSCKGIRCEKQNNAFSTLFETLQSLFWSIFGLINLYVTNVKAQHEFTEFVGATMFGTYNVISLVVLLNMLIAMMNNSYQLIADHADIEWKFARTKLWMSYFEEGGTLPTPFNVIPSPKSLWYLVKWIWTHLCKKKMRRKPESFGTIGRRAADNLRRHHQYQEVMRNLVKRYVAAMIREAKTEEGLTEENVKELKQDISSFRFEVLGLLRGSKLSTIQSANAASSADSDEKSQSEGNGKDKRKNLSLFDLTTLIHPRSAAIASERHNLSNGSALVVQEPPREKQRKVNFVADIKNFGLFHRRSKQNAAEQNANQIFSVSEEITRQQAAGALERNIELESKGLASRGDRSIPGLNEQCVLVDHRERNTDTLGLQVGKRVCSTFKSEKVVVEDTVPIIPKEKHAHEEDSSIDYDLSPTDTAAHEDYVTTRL
#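 Material: HEK293 cells with stable TRPC4beta plus mu-opioid receptor expression; probe or stimulus: DAMGO in two steps, submaximal then maximal; technique: Fluo4 calcium fluorescence by kinetic imaging, 5 s 1 Hz baseline; measure: integrated fluorescence ratio relative to baseline, converted to per-well B score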
# TRPC4 agonist: TRPC4 (mouse) channel activation. HEK293 TRPC4beta/mu-opioid, Fluo4 calcium fluorescence; active compounds read high. 310,000 compounds, 0.49% hits. B-score at 10 µM. AID 2237;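 active = B-score above 5 SD of library B-scores, and initial fluorescence ratio not above library mean plus 5 SD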;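 note: positive B-score marks a calcium rise read as TRPC4 activation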
#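 Material: TRPC4beta and mu-opioid receptor HEK293 stable cells | Incubation: 45 min room-temperature Fluo4 loading, 110 s read | Detection: Kinetic Fluo4 calcium fluorescence | Measure: Integrated baseline-normalised fluorescence ratio, converted to per-well B score | Benchmarks: Low control buffer alone, high control maximal DAMGO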
# TRPC4 potent: TRPC4 (mouse) allosteric potentiation; Q9QUQ5; HEK293 TRPC4beta/mu-opioid, DAMGO EC20, Fluo-4 Ca2+ flux; active compounds read high; B-score at 10 µM; 310,000 compounds, 0.42% hits;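 active = B-score of calcium response area above 5 SD of library B-scores, with initial fluorescence ratio within 5 SD of library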;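 note: B-score of integrated fluorescence ratio over time as area under calcium response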
# TRPC6 inh: blocks the mouse TRPC6 cation channel; Q61143; HEK293-TRPC6, membrane potential dye, ACh-evoked depolarization; active compounds read low; B-score at 10 µM; 310,000 compounds, 1.1% hits;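 active = B-score under library mean minus 3 SD, initial fluorescence not abnormally high, positive integrated signal ratio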;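 note: B-score derived from integrated fluorescence ratio over the kinetic read; more negative B-score means stronger inhibition of depolarization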
# TRPC6 activator: activators of mouse TRPC6 channel. Q61143. HEK293-TRPC6 membrane potential dye fluorescence; active compounds read high. B-score at 10 µM. 310,000 compounds, 0.13% hits;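 active = B-score of the integrated fluorescence ratio above library mean plus 3 SD, and starting fluorescence ratio within library mean plus 5 SD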;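 note: higher score means more depolarization so channel activation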
# TRPC4 sel inh 2: second selectivity test of TRPC6 inhibitors: effect on mouse TRPC4; inhibition, % at 10 µM; AID 2776; shares compounds with TRPC6 inh; 920 compounds, 42% hits; HEK293 TRPC4/MOR, membrane potential dye fluorescence; channel activated by saturating DAMGO dose;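 active = compounds whose fluorescence signal differed from control wells by over 3 SD, either direction, in both duplicate plates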
# TRPC4 spec: selectivity of TRPC6 inhibitors: effect on mouse TRPC4; HEK293 TRPC4/mu-opioid, membrane potential fluorescence; AID 2777; 920 compounds, 61% hits; shares compounds with TRPC6 inh; activity change, negative = inhibition, % at 10 µM;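 active = rise or fall in signal beyond 3 SD of buffer-only wells in both replicate plates, either sign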;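 note: integrated kinetic ratio of fluorescence range over baseline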
# HEK293 MPD ctr 2-1: second counter-screen for TRPC6 inhibitors: parental HEK293 cells; parental HEK293 membrane potential dye fluorescence; maximal acetylcholine challenge after compound addition; 920 compounds, 31% hits; shares compounds with TRPC6 inh; AID 2779; signal change vs control, % at 10 µM;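 active = membrane potential signal moving either way by over 3 SD of the maximum-effect control, in both duplicate plates, meaning non-specific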
# HEK293 MPD ctr-1: checks TRPC6 inhibitor effects in parental HEK293 cells; parental HEK293 membrane potential dye fluorescence; shares compounds with TRPC6 inh; 920 compounds, 60% hits; membrane potential signal change, % at 10 µM;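 active = membrane potential signal shifting up or down by more than 3 SD of buffer-only wells, on both duplicate plates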
# HEK293 MPD ctr-2: checks TRPC6 modulator effects in parental HEK293 cells. membrane potential dye fluorescence. membrane potential signal change, % at 10 µM. 2,400 compounds, 51% hits. shares compounds with TRPC6 inh;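 active = membrane potential signal moves up or down beyond 5 SD from buffer-only wells, on both duplicate plates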
# HEK293 MPD ctr 2-2: parental HEK293 nonspecific activity of TRPC6 modulators, second screen; shares compounds with TRPC6 inh; membrane potential dye fluorescence; after compound, maximal acetylcholine stimulation; inhibition, % at 10 µM; 2,400 compounds, 14% hits; AID 488926;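 active = membrane potential signal drops by more than 5 SD from the mean control signal, in both duplicate plates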;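 note: plate controls were acetylcholine ECmax control wells for no effect and buffer only wells for full effect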
# TRPC4/MOR mod: selectivity of TRPC6 modulators against mouse TRPC4 | percent change from control (negative = decrease, positive = increase), % at 10 µM | 2,400 compounds, 69% hits | AID 488927 | shares compounds with TRPC6 inh | HEK293 TRPC4/mu-opioid, membrane potential fluorescence;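 active = membrane potential signal moved up or down beyond 5 SD of buffer control wells, in both duplicate plates, actives on both sides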;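 note: plate controls were assay buffer wells for no effect and DAMGO maximal-effect wells for full effect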
# TRPC4/MOR inh 2: second check of whether TRPC6 modulators also affect mouse TRPC4; shares compounds with TRPC6 inh; HEK293 TRPC4/mu-opioid, membrane potential dye fluorescence; stimulated with maximal-effect DAMGO; inhibition, % at 10 µM; 2,400 compounds, 55% hits;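 active = drop in membrane potential signal beyond 5 SD of the control wells in both duplicate plates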;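 note: TRPC4 counter screen for TRPC6 hits run under conditions tuned for TRPC6 not TRPC4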
# TRPC6 inh conf: mouse TRPC6 inhibitor confirmation; shares compounds with TRPC6 inh; HEK293-TRPC6, membrane potential dye, ACh-evoked depolarization; inhibition, % at 10 µM; 3,300 compounds, 43% hits;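 active = fluorescence ratio falls more than 5 SD below the full-stimulation control mean, in both duplicate runs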;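 note: integrated fluorescence ratio of peak minus minimum over baseline after agonist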
# TRPC6 act confirm: mouse TRPC6 activator confirmation | shares compounds with TRPC6 inh | HEK293-TRPC6 membrane potential dye fluorescence, FDSS | activation, % at 10 µM | 2,800 compounds, 11% hits | AID 488961;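 active = ratio signal rise beyond 5 SD above unstimulated control wells' mean, seen in both duplicate runs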;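 note: plate controls were buffer EC0 wells for no effect and acetylcholine ECmax response for full effect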
# The depositor's hits bear a star; i = inactive; . = no result shown. Only some compounds are listed: those with a hit (about 2.3% of all), similar ones and a draw of the others.
SMILES,TRPC4 block,TRPC4 agonist,TRPC4 potent,TRPC6 inh,TRPC6 activator,HEK293 MPD ctr-2,HEK293 MPD ctr 2-2,TRPC4/MOR mod,TRPC4/MOR inh 2,TRPC6 inh conf,TRPC6 act confirm,others
Nc1c([N+](=O)[O-])cc(F)c(N2CCNCC2)c1Br,i,i,23*,-5.89*,i,-127.5%*,i,-22.5%*,33.5%*,39.0%*,i,
O=[N+]([O-])c1ccc(N2CCNCC2)cc1NC1CC1,i,117*,i,i,i,.,.,.,.,.,.,
c1ccc2c(c1)CC1CNCc3cccc(c31)S2 (stereo not drawn),i,i,i,-7.08*,i,.,.,.,.,66.2%*,i,TRPC4 sel inh 2=62.0%*;TRPC4 spec=i;HEK293 MPD ctr 2-1=i;HEK293 MPD ctr-1=i
CC(=O)NC1CC2CCC(C1)N2 (stereo not drawn),i,i,i,i,i,.,.,.,.,.,.,
CNC(=O)O/N=C(\C)Cc1nnn(-c2cc(C)on2)n1,i,i,i,i,i,.,.,.,.,.,.,
COc1cc(CNCCc2c[nH]c3ccccc23)cc(OC)c1,i,i,i,i,i,.,.,.,.,.,.,
CC(NCc1cccc(Cl)c1Cl)C(O)c1ccccc1 (stereo not drawn),i,i,i,i,i,.,.,.,.,.,.,
CC1=C(C(=O)OC(C)C)[C@]2(C(=O)N(CC(N)=O)c3ccccc32)C(C#N)=C(N)O1,i,i,i,i,i,.,.,.,.,.,.,
NCCNc1ccc([N+](=O)[O-])c2cccnc12,i,70*,10*,-5.25*,i,-231.5%*,i,-31.0%*,50.5%*,43.0%*,i,
COc1cc(OC)c(OC)cc1CNC(C)C(O)c1ccccc1 (stereo not drawn),i,i,i,i,i,.,.,.,.,.,.,
Cc1ccc(C)c(-n2c(C)nc3ccccc3c2=O)c1,i,i,i,i,i,.,.,.,.,.,.,
CC(c1ccccc1)[n+]1ccccc1 (stereo not drawn),i,i,i,i,i,.,.,.,.,.,.,
CCN(CC)CCCOC(=O)C(OC)(c1ccccc1)c1ccccc1,i,i,i,-6.41*,i,153.0%*,78.0%*,34.5%*,i,61.0%*,.,
CCOC(=O)C1(CCc2ccccc2)CCN(Cc2ccc(NC(C)=O)cc2)CC1,i,104*,i,i,i,.,.,.,.,.,.,
NCCc1c[nH]c2ccc(F)cc12,i,i,i,i,i,.,.,.,.,.,.,
CC1CN(c2ccc([N+](=O)[O-])c(N3CCCCC3)c2)CCN1 (stereo not drawn),i,i,i,-5.35*,i,i,i,-10.5%*,i,i,i,
CCCCc1ncc(CN2CCCC(C(=O)c3ccc(SC)cc3)C2)[nH]1 (stereo not drawn),-6*,i,i,i,i,.,.,.,.,.,.,
Cn1c(=O)n(C)c2cc([N+](=O)[O-])c(N3CCNCC3)cc21,i,i,i,-6.28*,i,-276.0%*,69.5%*,-45.5%*,54.5%*,52.0%*,i,
CCOC(=O)c1cccc(-[n+]2c(-c3ccccc3)cc(-c3ccccc3)cc2-c2ccccc2)c1,i,i,i,i,i,.,.,.,.,.,.,
C=CCn1c(O)c(C=NCCCn2ccnc2)c(=O)[nH]c1=O,i,i,i,i,i,.,.,.,.,.,.,
CN1CCC(O)(c2ccc(Cl)cc2)C(C(=O)c2ccc(Cl)cc2)C1 (stereo not drawn),i,i,i,-5.44*,i,i,i,i,35.0%*,i,i,
Cc1ccc(OP(=O)(O)Oc2ccc(C)cc2)cc1,i,i,i,-6.45*,i,i,i,i,i,i,.,
COc1ccccc1NC(=O)c1cn(CCC#N)nc1-c1ccc(F)cc1,i,i,i,i,i,.,.,.,.,.,.,
COc1ccc(O)c(CN2CCCC(C(=O)c3ccccc3SC)C2)c1 (stereo not drawn),-6*,i,i,i,i,.,.,.,.,.,.,
CN(C)c1cc(N)c2c(n1)CCC2 (tested in a mixture with another compound),i,i,i,-6.39*,i,-271.0%*,i,-39.5%*,40.5%*,i,i,
COC(=O)C1=C(c2cc3ccccc3o2)C[C@@H]2CC[C@H]1N2C(=O)NCc1ccco1,i,i,i,i,i,.,.,.,.,.,.,
O=[N+]([O-])c1cccnc1N1CCCNCC1,i,i,i,i,i,.,.,.,.,.,.,
Cc1ccsc1C(=O)C1CCCN(Cc2cn(C)nc2C)C1 (stereo not drawn),i,i,i,i,i,.,.,.,.,.,.,
O=c1[nH]c(=O)n(Cc2ccc(F)cc2)c(O)c1C=NCCCO,-5*,57*,i,i,i,.,.,.,.,.,.,
CN1CCN(c2cc(N3CCCCCC3)c(F)cc2[N+](=O)[O-])CC1,i,i,i,-6.02*,i,-88.0%*,i,-23.5%*,54.5%*,41.0%*,i,
